Values belong to the compound of their own block, whether it stands above or below them.
Experiments:
MT-4 cells = assay: Cytotoxicity assay; type: cell-based, human; conditions: read-out: CC50, concentration that inhibits the proliferation of MT-4 cells by 50%, MTT, five days, average of at least three independent experiments
In short: (§1)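 MT-4 cells grown in RPMI-1640 with 10% FBS, 100 units per mL penicillin and streptomycin, at 37 °C in humidified 5% CO2. Cells seeded at 50 000 per well and exposed to test compound (2.5, 5, 10, 20, 40, 80 μM) for five days at 37 °C. MTT (final 0.5 mg mL−1) added for 2 h, then DMSO. A570 read; measured three times; CC50 calculated.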

Cytotoxicity assay = type: cell-based, human; conditions: human, MT-4 cells
In short: as §1

HIV-1 integrase = HIV-1 integrase (Human immunodeficiency virus type 1 group M subtype B, UniProt P04585); assay: Strand transfer inhibition assay; type: biochemical

Compound: 5-nitro-3-(((4-(trifluoromethyl)benzyl)oxy)methyl)-1H-indole-2-carboxylic acid [Compound 10a]
CC50 (MT-4 cells): 65.2 ± 5.22 µM

Compound: O=C(O)c1cc2ccccc2[nH]1 [Compound 1, indole-2-carboxylic acid]
CC50 at 5 days (Cytotoxicity assay): > 80 µM
IC50 (HIV-1 integrase): 32.4 ± 4.51 µM

Compound: CCOC(=O)c1[nH]c2ccc(NC(=O)c3ccc(F)cc3)cc2c1Br [Compound 13a, ethyl 3-bromo-5-(4-fluorobenzamido)-1H-indole-2-carboxylate]
CC50 at 5 days (Cytotoxicity assay): > 80 µM
IC50 (HIV-1 integrase): 26 ± 1.27 µM

Compound: CCOC(=O)c1[nH]c2ccc(NC(=O)c3cnccn3)cc2c1Br [Compound 13b, Ethyl 3-bromo-5-(pyrazine-2-carboxamido)-1H-indole-2-carboxylat]
CC50 at 5 days (Cytotoxicity assay): > 80 µM
IC50 (HIV-1 integrase): 11.7 ± 1.08 µM

Compound: CCOC(=O)c1cc2ccc(Nc3ccc(F)cc3)cc2[nH]1 [Compound 16a, Ethyl 6-((4-fluorophenyl)amino)-1H-indole-2-carboxylate]
CC50 at 5 days (Cytotoxicity assay): > 80 µM
IC50 (HIV-1 integrase): > 40 µM

Compound: CCOC(=O)c1cc2ccc(Nc3ccc(Br)cc3)cc2[nH]1 [Compound 16b, Ethyl 6-((4-bromophenyl)amino)-1H-indole-2-carboxylate]
CC50 at 5 days (Cytotoxicity assay): > 80 µM
IC50 (HIV-1 integrase): > 40 µM

Compound: CCOC(=O)c1cc2ccc(Nc3ccc(OC)cc3)cc2[nH]1 [Compound 16c, Ethyl 6-((4-methoxyphenyl)amino)-1H-indole-2-carboxylate]
CC50 at 5 days (Cytotoxicity assay): > 80 µM
IC50 (HIV-1 integrase): > 40 µM

Compound: CCOC(=O)c1cc2ccc(NCc3cccc(F)c3)cc2[nH]1 [Compound 16g, Ethyl 6-((3-fluorobenzyl)amino)-1H-indole-2-carboxylate]
CC50 at 5 days (Cytotoxicity assay): > 80 µM
IC50 (HIV-1 integrase): > 40 µM

Compound: CCOC(=O)c1cc2ccc(NCc3ccccc3Cl)cc2[nH]1 [Compound 16i, Ethyl 6-((2-chlorobenzyl)amino)-1H-indole-2-carboxylate]
CC50 at 5 days (Cytotoxicity assay): > 80 µM
IC50 (HIV-1 integrase): 14.6 ± 1.12 µM

Compound: CCOC(=O)c1cc2ccc(NCc3ccc(OC)cc3)cc2[nH]1 [Compound 16j, Ethyl 6-((4-methoxybenzyl)amino)-1H-indole-2-carboxylate]
CC50 at 5 days (Cytotoxicity assay): > 80 µM
IC50 (HIV-1 integrase): 9.67 ± 0.89 µM

Compound: CCOC(=O)c1cc2ccc(NCCc3ccc(F)cc3)cc2[nH]1 [Compound 16k, Ethyl 6-((4-fluorophenethyl)amino)-1H-indole-2-carboxylate]
CC50 at 5 days (Cytotoxicity assay): > 80 µM
IC50 (HIV-1 integrase): > 40 µM

Compound: O=C(O)c1cc2ccc(Nc3ccc(F)cc3)cc2[nH]1 [Compound 17a, 6-((4-Fluorophenyl)amino)-1H-indole-2-carboxylic acid]
CC50 at 5 days (Cytotoxicity assay): > 80 µM
IC50 (HIV-1 integrase): 3.11 ± 0.18 µM

Compound: O=C(O)c1cc2ccc(Nc3ccc(Br)cc3)cc2[nH]1 [Compound 17b, 6-((4-Bromophenyl)amino)-1H-indole-2-carboxylic acid]
CC50 at 5 days (Cytotoxicity assay): > 80 µM
IC50 (HIV-1 integrase): 6.67 ± 0.51 µM

Compound: COc1ccc(Nc2ccc3cc(C(=O)O)[nH]c3c2)cc1 [Compound 17c, 6-((4-Methoxyphenyl)amino)-1H-indole-2-carboxylic acid]
CC50 at 5 days (Cytotoxicity assay): > 80 µM
IC50 (HIV-1 integrase): 12.3 ± 1.06 µM

Compound: COc1ccccc1Nc1ccc2cc(C(=O)O)[nH]c2c1 [Compound 17e, 6-((2-Methoxyphenyl)amino)-1H-indole-2-carboxylic acid]
CC50 at 5 days (Cytotoxicity assay): > 80 µM
IC50 (HIV-1 integrase): 7.08 ± 0.63 µM

Compound: O=C(O)c1cc2ccc(NCc3cccc(F)c3)cc2[nH]1 [Compound 17g, 6-((3-Fluorobenzyl)amino)-1H-indole-2-carboxylic acid]
CC50 at 5 days (Cytotoxicity assay): > 80 µM
IC50 (HIV-1 integrase): 15.6 ± 1.09 µM

Compound: Cc1nnc(C(=O)NC(C)(C)c2nc(C(=O)NCc3ccc(F)cc3)c(O)c(=O)n2C)o1 [RAL, Raltegravir, reference compound]
CC50 at 5 days (Cytotoxicity assay): > 80 µM

Compound: Isopropyl 3-((4-chlorophenethoxy)methyl)-5-nitro-1H-indole-2-carboxylate [Compound 9b]
CC50 (MT-4 cells): > 80 µM

Compound: isopropyl 5-nitro-3-((4-(trifluoromethyl)phenethoxy) methyl)-1H-indole-2-carboxylate [Compound 9a]
CC50 (MT-4 cells): 54.3 ± 4.79 µM

Second part, led by results:

IC50 (HIV-1 integrase): 10.1 ± 0.56 µM
Compound: CCOC(=O)c1[nH]c2ccccc2c1Nc1ccccc1OC [Compound 4a, ethyl 3-((2-methoxyphenyl)amino)-1H-indole-2-carboxylate]
CC50 at 5 days (Cytotoxicity assay): > 80 µM

IC50 (HIV-1 integrase): 10.2 ± 0.67 µM
Compound: CCOC(=O)c1[nH]c2ccccc2c1Nc1cccc(OC)c1 [Compound 4b, Ethyl 3-((3-methoxyphenyl)amino)-1H-indole-2-carboxylate]
CC50 at 5 days (Cytotoxicity assay): > 80 µM

IC50 (HIV-1 integrase): > 40 µM
Compound: CCOC(=O)c1[nH]c2ccccc2c1Nc1ccc(OC)cc1 [Compound 4c, Ethyl 3-((4-methoxyphenyl)amino)-1H-indole-2-carboxylate]
CC50 at 5 days (Cytotoxicity assay): > 80 µM

IC50 (HIV-1 integrase): 15.6 ± 1.03 µM
Compound: CCOC(=O)c1[nH]c2ccccc2c1Nc1ccc(OC)c(F)c1 [Compound 4d, Ethyl 3-((3-fluoro-4-methoxyphenyl)amino)-1H-indole-2-carboxylate]
CC50 at 5 days (Cytotoxicity assay): > 80 µM

IC50 (HIV-1 integrase): 15.7 ± 1.06 µM
Compound: CCOC(=O)c1[nH]c2ccccc2c1Nc1ccc(F)cc1 [Compound 4e, Ethyl 3-((4-fluorophenyl)amino)-1H-indole-2-carboxylate]
CC50 at 5 days (Cytotoxicity assay): > 80 µM

IC50 (HIV-1 integrase): > 40 µM
Compound: CCOC(=O)c1[nH]c2ccccc2c1Nc1ccccc1Cl [Compound 4f, Ethyl 3-((2-chlorophenyl)amino)-1H-indole-2-carboxylate]
CC50 at 5 days (Cytotoxicity assay): > 80 µM

IC50 (HIV-1 integrase): > 40 µM
Compound: CCOC(=O)c1cc2ccc(Nc3cccc(OC)c3)cc2[nH]1 [Compound 16d, Ethyl 6-((3-methoxyphenyl)amino)-1H-indole-2-carboxylate]
CC50 at 5 days (Cytotoxicity assay): > 80 µM

IC50 (HIV-1 integrase): > 40 µM
Compound: CCOC(=O)c1cc2ccc(Nc3ccccc3OC)cc2[nH]1 [Compound 16e, Ethyl 6-((2-methoxyphenyl)amino)-1H-indole-2-carboxylate]
CC50 at 5 days (Cytotoxicity assay): > 80 µM

IC50 (HIV-1 integrase): > 40 µM
Compound: CCOC(=O)c1cc2ccc(Nc3ccc(OC)c(F)c3)cc2[nH]1 [Compound 16f, Ethyl 6-((3-fluoro-4-methoxyphenyl)amino)-1H-indole-2-carboxylate]
CC50 at 5 days (Cytotoxicity assay): > 80 µM

IC50 (HIV-1 integrase): 8.68 ± 0.77 µM
Compound: CCOC(=O)c1cc2ccc(NCc3ccccc3F)cc2[nH]1 [Compound 16h, Ethyl 6-((2-fluorobenzyl)amino)-1H-indole-2-carboxylate]
CC50 at 5 days (Cytotoxicity assay): > 80 µM

IC50 (HIV-1 integrase): 14.1 ± 0.78 µM
Compound: COc1ccc(Nc2ccc3cc(C(=O)O)[nH]c3c2)cc1F [Compound 17f, 6-((3-Fluoro-4-methoxyphenyl)amino)-1H-indole-2-carboxylic acid]
CC50 at 5 days (Cytotoxicity assay): > 80 µM
